CHOP inh – inhibitors of CHOP promoter induction, primary screen, cell-based, unfolded protein response, luciferase reporter; AID 2732, 2010; 220,000 tested, 3.8% active; CHO-K1 CHOP-promoter luciferase, tunicamycin-induced, 15-18 h; inhibition, % at 10 µM;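 active = compounds that reduced the stress-induced luciferase reporter signal by more than about 70% of percent inhibition, limit read from the data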
TbMetRS inhib – T. brucei MetRS inhibitors, primary screen, biochemical, luminescence; methionyl-tRNA synthetase (Trypanosoma brucei brucei); purified T. brucei MetRS, ATP depletion, Kinase-Glo luminescence; inhibition, % at 11.9 µM; 360,000 tested, 0.4% active; AID 624268, 2012;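 active = inhibition above a per-plate cutoff of the control wells' mean inhibition plus 3 SD, cut at about 5.5% in these data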
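Material: T. brucei methionyl-tRNA synthetase, purified; reagent: substrates ATP, L-methionine and bulk Escherichia coli tRNA; dosing: 11.9 µM single point; timing: 15 min plus 2 h at 25 °C; detection: luminescence of leftover ATP; evaluation: % inhibition; control set: DMSO-only wells as low control; replicates: singlicate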
MPTP block – mitochondrial permeability transition pore inhibitors, primary screen, biochemical, isolated mouse mitochondria, absorbance; AID 602449, 2012; Ca2+ swelling absorbance, 30 min; inhibition, % at 10 µM; 360,000 tested, 1.4% active;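 active = inhibition of 50% or more, scaled per plate between neutral and stimulator controls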
NR3A LBD binder – binders of NR3A ligand-binding domain, primary screen, biophysical, differential scanning fluorimetry, uHTS | Glutamate receptor ionotropic, NMDA 3A (GRIN3A) ligand-binding domain | NR3A LBD differential scanning fluorimetry, Tm shift; 0% = protein alone, 100% = glycine-bound protein | Tm shift relative to glycine control, % at 25 µM | 340,000 tested, 2.5% active | AID 1259313, 2017;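 active = melting temperature shift of at least 10% of the positive control shift, at one fixed dose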
WT yeast gro inh – growth inhibition of WT strain, primary screen, mitochondrial fusion inhibitor project, WT and mutant strains, chemical genetic. AID 1362, 2008. 190,000 tested, 2.1% active. inhibition, % at 10 µM. mitochondrial fusion phenotypic screen; in the data active = inhibition above about 58%; tested in S. cerevisiae
EBV gp42 block – Epstein-Barr virus gp42 inhibitors, primary screen, biochemical, uHTS, fluorescence polarization. Glycoprotein 42 (Epstein-Barr virus (strain AG876)), Q1HVG2. Fluorescence polarization binding assay, mP read-out. inhibition, % (tested at 21.74 µM). 220,000 tested, 0.42% active. AID 1085, 2008; in the data active = inhibition above about 50%
Target sequence (Q1HVG2 whole entry, looked up): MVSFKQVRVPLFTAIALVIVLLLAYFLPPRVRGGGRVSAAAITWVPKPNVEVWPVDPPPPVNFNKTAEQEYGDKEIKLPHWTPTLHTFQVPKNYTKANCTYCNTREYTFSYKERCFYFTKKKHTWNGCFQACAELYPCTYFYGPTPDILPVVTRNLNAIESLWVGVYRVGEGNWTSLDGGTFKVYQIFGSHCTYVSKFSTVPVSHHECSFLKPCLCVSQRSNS
MPTP counter – fluorescence retest of MPTP screen hits in isolated mitochondria, single concentration; shares compounds with MPTP block; membrane potential, Rhodamine 123 fluorescence; inhibition, % at 10 µM; 5,000 tested, 78% active; in the data active = inhibition above about 22%
MPTP swell DR – mitochondrial permeability transition pore inhibitors, dose response, biochemical, absorbance, uHTS hits. shares compounds with MPTP block. isolated mitochondria swelling. IC50, µM. 780 tested, 58% active; in the data active = IC50 below about 20 µM
MPTP counter DR – fluorescent counter-screen in isolated mitochondria, dose response, counter-screen for MPTP inhibitor project, biochemical, fluorescence, uHTS hits; shares compounds with MPTP block; 780 tested, 49% active; IC50, µM; isolated mitochondria counterscreen, fluorescence read-out; in the data active = IC50 below about 80 µM
A number is an active result; – = inactive; · = not tested or not shown. Sampled rows, rich in hits. Any-hit rate of the full collection: about 6.4%.

SMILES	CHOP inh	TbMetRS inhib	MPTP block	NR3A LBD binder	WT yeast gro inh	EBV gp42 block	MPTP counter	others
O=C(Nc1ccc(Cl)c(Cl)c1)Nc1cc(C(=O)N2CCOCC2)ccc1N1CCCCC1	·	–	95	–	·	·	–	MPTP swell DR=18;MPTP counter DR=<2.5
CC(C)SCCCCOc1ccc2ccccc2c1	–	–	–	–	–	–	·
O=c1cc(-c2ccccc2Cl)oc2c(NS(=O)(=O)c3cc(Cl)cc(Cl)c3O)ccc(O)c12	–	–	70	–	–	–	–
O=C(Nc1ccc(OC(F)F)c(Cl)c1)C(c1ccccc1)c1ccccc1	70	–	83	21	–	–	90
Cc1ccc(-n2c(SCC(=O)N3CCCCC3)nc(O)cc2=O)cc1	–	–	–	–	·	–	·
CC(C)CN(C(=O)CCCOc1ccc(Cl)cc1Cl)c1c(N)n(Cc2ccccc2)c(=O)[nH]c1=O	·	–	–	–	·	·	·
Cc1ccc(C)c(N2CCN(C(=O)CCc3nc(-c4ccc(F)cc4)no3)CC2)c1	·	–	–	–	·	·	·
O=C(CSc1nnc(SCc2ccccc2)s1)N/N=C/c1c[nH]c2ccccc12	–	–	–	–	–	–	·
CCOc1ccc(NC(=O)C2C3CCC4C(CCC32)C4(Cl)Cl)cc1 (stereo not given)	–	–	–	–	–	–	·
O=c1cc(-c2ccccc2)[nH]n1-c1ccc([N+](=O)[O-])cc1	–	–	100.1	–	·	–	77.4
O=C(Nc1ccc(C2CC2(Cl)Cl)cc1)c1ccccc1Br (stereo not given)	–	–	–	–	–	–	·
C=CCSc1nc(N2CCOCC2)c2c(c1C#N)CC(C)(C)N(C)C2	–	–	–	–	·	–	·
COCCCNC(=O)Cn1c(=O)oc2cc(S(=O)(=O)N3CC(C)CC(C)C3)ccc21 (stereo not given)	·	–	–	–	·	·	·
N#CC1(C#N)CC(C=O)=C(N)C1(C#N)CC(=O)C12CC3CC(CC(C3)C1)C2 (stereo not given)	–	–	72.7	–	–	142.1	55.1
O=[N+]([O-])c1cc(Cl)cc(/C=N/NC(=S)Nc2ccc(S(=O)(=O)N3CCOCC3)cc2)c1O	–	–	72	–	·	–	26
COCCNC(=S)N1CCN(c2cccc(C(F)(F)F)c2)CC1	–	–	–	–	–	–	·
Cc1ccc(C)c(N2CCN(C(=S)Nc3ccc4nc(N5CCOCC5)cc(C)c4c3)CC2)c1	–	–	–	–	–	–	·
Cc1oc2ccc(O)cc2c1C(=O)c1ccccc1	·	–	–	–	·	·	·
O=c1oc2ccc3ccccc3c2cc1-c1nnc(-c2ccccc2)o1	–	–	–	–	–	–	·
CCOC(=O)c1sc(NC(=O)CSc2nc3c(cc2C#N)CCCCC3)c(C#N)c1C	–	–	91.2	–	–	–	–	MPTP swell DR=–;MPTP counter DR=9.79
COC(=O)CSc1ncccc1-c1nc2ccccc2[nH]1	–	–	–	–	–	–	·
Nc1nonc1C(=O)NCCNCc1cc(Br)ccc1OCc1ccccc1F	·	–	84.3	–	–	–	79.8
CCCCCCCCCCn1ccc(=N)cc1	80	–	65	–	·	–	90
OCc1cccc(-c2csc(C(O)c3ccco3)n2)c1 (stereo not given)	·	–	–	·	·	·	·
COc1ccc(CCN(C)c2ccc(C(N)=O)cc2[N+](=O)[O-])cc1OC	–	–	–	–	–	–	·
SMILES	CHOP inh	TbMetRS inhib	MPTP block	NR3A LBD binder	WT yeast gro inh	EBV gp42 block	MPTP counter	others
O=C(Nc1nccs1)c1ccc(Cl)s1	–	–	–	–	–	–	·
Oc1ccc(C[C@H]2CN([C@@H](Cc3ccc(O)cc3)CN3CCC[C@@H]3CN3C(=S)NC[C@@H]3Cc3ccccc3)C(=S)N2CCc2ccccc2)cc1	·	–	–	·	·	·	·
O=C1OC(c2ccccc2)(c2cc(Br)ccc2O)c2ccccc21 (stereo not given)	·	–	76	–	·	·	97
CC1=[N+](C)c2c(ccc3cccnc23)C1(C)C	75	–	95	–	82	–	82
COc1ccc2c(C)c(CC(=O)N3C[C@H]4C[C@@H](C3)c3cccc(=O)n3C4)c(=O)oc2c1OC	·	–	–	–	·	·	·
COc1ccc(CC(=O)Nc2cccc(SC)c2)cc1OC	–	–	54	–	–	–	42
COc1cccc(Nc2nc(NCCO)nc(N3CCCC3)n2)c1	·	–	–	–	·	·	·
CC1CCCN(CCOCCOc2ccc(Cl)cc2Br)C1 (stereo not given)	–	–	59	–	–	–	–	MPTP swell DR=–;MPTP counter DR=–
O=c1[nH]nc(-c2ccccc2)c2ccccc12	–	–	–	–	·	–	·
Cc1ncoc1C(=O)NC1CCCc2c1cnn2-c1ccc(C(C)(C)C)cc1 (stereo not given)	·	–	79	–	·	·	94
N#C/C(=N\Nc1ccc(S(=O)(=O)N2CCOCC2)cc1)C(N)=S	–	–	–	–	·	–	·
O=C(Nc1ccncc1)Nc1cccc(C(F)(F)F)c1	·	–	81	14	·	·	99
Cc1cc(C(F)(F)F)c(C#N)c(SCC(=O)Nc2nc3ccccc3s2)n1	–	–	63.2	12.2	–	–	74.0
Cc1ccc(Oc2c(C)nc(-c3ccccc3)[nH]c2=O)cc1	–	–	–	–	·	–	·
Cc1ccc(-c2noc(CCCC(=O)NC3CCCCC3)n2)cc1	·	–	–	–	·	·	·
O=[N+]([O-])c1ccc(NC(=S)N2CCN(c3ccccc3)CC2)cc1	–	–	72	–	–	–	84
CN(C)CCCN(C(=O)c1ccc(S(=O)(=O)N2CCCCCC2)cc1)c1nc2c(F)cc(F)cc2s1	·	–	88.1	–	·	·	–	MPTP swell DR=4.26;MPTP counter DR=–
Cc1ccc(S(=O)(=O)N2CCCCC2)cc1NCC(=O)Nc1ccc(Br)cc1F	·	–	66	·	·	·	94
O=C(NNC(=O)c1ccncc1)Nc1ccc(Br)cc1	·	–	87	14	·	·	102
COc1ccccc1N1CCN(C(=O)c2cc3cc(Cl)ccc3[nH]2)CC1	·	–	–	–	·	·	·
COc1ccc(Cn2c(=O)oc3ccccc32)cc1F	·	–	–	–	·	·	·
Cc1ccc(SCc2c(C(=O)N/N=C/c3ccncc3)nnn2-c2nonc2N)cc1	·	–	–	–	·	·	·
CN=C1SC(CC(=O)Nc2sc3c(c2C#N)CCCC3)C(=O)N1C (stereo not given)	–	–	–	–	–	–	·
COc1ccccc1NC(=O)Cc1csc(NC(=S)Nc2ccccc2)n1	–	–	79.2	11.2	–	–	71.1

High-throughput results deposited in PubChem BioAssay by several laboratories.
